Measurements taken from ChEMBL document CHEMBL5712073, “DNA methylation in small cell lung cancer defines distinct disease subtypes and correlates with high expression of EZH2” (Oncogene, 2015).
Calls of active or inactive are those of the source. No cut-off for these calls is given here.

How the values were obtained:
[1] = target: Histone-lysine N-methyltransferase EZH2 (Homo sapiens) (UniProt Q15910); assay: Inhibition of EZH2 in human PDX LX92 cells assessed as decrease in H3K27me3 level after 7 days by Westernblot analysis; format: cell-based; conditions: time 7.0 day
Sequence of Histone-lysine N-methyltransferase EZH2 (Homo sapiens) (Q15910 whole entry, looked up): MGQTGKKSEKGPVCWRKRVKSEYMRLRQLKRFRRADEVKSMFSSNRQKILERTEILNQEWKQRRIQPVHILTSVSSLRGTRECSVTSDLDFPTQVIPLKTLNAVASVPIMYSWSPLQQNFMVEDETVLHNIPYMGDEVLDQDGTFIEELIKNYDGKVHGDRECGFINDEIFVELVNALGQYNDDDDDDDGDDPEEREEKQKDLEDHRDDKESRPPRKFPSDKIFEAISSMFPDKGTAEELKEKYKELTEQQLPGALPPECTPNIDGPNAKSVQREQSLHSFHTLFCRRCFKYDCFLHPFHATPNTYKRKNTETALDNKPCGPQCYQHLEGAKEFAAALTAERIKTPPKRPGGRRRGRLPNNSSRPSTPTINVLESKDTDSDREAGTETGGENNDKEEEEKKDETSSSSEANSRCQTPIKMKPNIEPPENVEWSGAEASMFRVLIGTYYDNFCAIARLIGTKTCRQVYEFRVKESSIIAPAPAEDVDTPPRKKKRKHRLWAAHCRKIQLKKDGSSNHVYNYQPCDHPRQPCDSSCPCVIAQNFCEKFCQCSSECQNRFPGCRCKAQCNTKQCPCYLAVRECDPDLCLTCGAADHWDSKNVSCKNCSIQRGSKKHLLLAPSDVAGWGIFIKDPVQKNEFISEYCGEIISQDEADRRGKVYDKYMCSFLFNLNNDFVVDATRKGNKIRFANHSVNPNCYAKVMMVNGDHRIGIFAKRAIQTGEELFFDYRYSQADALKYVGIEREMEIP
Procedure, shortened: (§1)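 Ex vivo LX92 cultures (dissociated PDX cells in DMEM:F12 plus EGM-2 growth factors, 5,000 cells/well) given EZH2 inhibitor daily at 1 µM final, DMSO vehicle. Day 7 lysates probed by Western blot for EZH1, EZH2, H3K27me2 and H3K27me3.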

PDX LX92 [2] = assay: Antiproliferative activity against human PDX LX92 cells assessed as resazurin conversion measured upto 7 days by alamar blue based assay; format: functional, cell-based; conditions: time <= 7.0 day
Procedure, shortened: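 LX92 PDX dissociated, filtered through 70 µm mesh, washed, red cells lysed; ~1×10^6 viable cells cultured in DMEM:F12 with EGM-2 growth factors. About 72 h after dissociation, seeded 5,000 cells/well; compound added daily at 1 µM final, DMSO vehicle. Viability read by resazurin conversion over time for 7 days; 2-way ANOVA with Dunnett adjustment.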

[3] = target: Histone-lysine N-methyltransferase EZH2 (Homo sapiens) (UniProt Q15910); assay: Inhibition of EZH2 in human PDX LX92 cells assessed as decrease in H3K27me2 level after 7 days by Westernblot analysis; format: cell-based; conditions: time 7.0 day; procedure, shortened: as §1
PDX LX92 [4] = assay: Antitumor activity against human PDX LX92 cells xenografted in athymic nude mouse assessed as reduction of EZH2 level at 100 mg/kg, bid measured upto 42 days by Westernblot analysis; format: functional, organism-based; conditions: time <= 42.0 day
Procedure, shortened: (§2)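 Mice implanted subcutaneously in the right hind flank with 5×10^6 viable cells in 1:1 HBSS:matrigel; randomized at ~150 mm3 tumor volume. Drug formulated in 0.5% NaCMC with 0.1% Tween-80 in water, dosed BID (10AM/4PM), Mon-Fri. Tumors harvested 2 h after final dose for Western blot.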

[5] = Toxicity in athymic nude mouse xenografted with human PDX LX92 cells assessed as tolerability at 100 mg/kg, bid measured upto 42 days; format: organism-based; conditions: in vivo, 1008 h, time < 42 day
Procedure, shortened: (§3)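 Subcutaneous right-flank xenograft of 5×10^6 viable cells in 1:1 HBSS:matrigel; mice randomized at ~150 mm3. Vehicle 0.5% NaCMC with 0.1% Tween-80 in water; dosing Mon-Fri. Tumor volumes and body weights measured twice weekly.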

[6] = Toxicity in athymic nude mouse xenografted with human PDX LX92 cells assessed as tolerability at 100 mg/kg, qd measured upto 42 days; format: organism-based; conditions: in vivo, 1008 h, time < 42 day; procedure, shortened: as §3
PDX LX92 [7] = assay: Antitumor activity against human PDX LX92 cells xenografted in athymic nude mouse assessed as reduction of H3K27me3 level at 100 mg/kg, bid measured upto 42 days by Westernblot analysis; format: functional, organism-based; conditions: time <= 42.0 day; procedure, shortened: as §2
PDX LX92 [8] = assay: Antitumor activity against human PDX LX92 cells xenografted in athymic nude mouse assessed as reduction of H3K27me2 level at 100 mg/kg, bid measured upto 42 days by Westernblot analysis; format: functional, organism-based; conditions: time <= 42.0 day; procedure, shortened: as §2
PDX LX92 [9] = assay: Antitumor activity against human PDX LX92 cells xenografted in athymic nude mouse assessed as reduction of EZH1 level at 100 mg/kg, bid measured upto 42 days by Westernblot analysis; format: functional, organism-based; conditions: time <= 42.0 day; procedure, shortened: as §2

SMILES	inhibition [1]	Activity (PDX LX92 [2])	inhibition [3]	Activity (PDX LX92 [4])	Activity [5]	Activity [6]	Activity (PDX LX92 [7])	Activity (PDX LX92 [8])	Activity (PDX LX92 [9])
CCCc1cc(C)[nH]c(=O)c1CNC(=O)c1cc(-c2ccc(N3CCN(C(C)C)CC3)nc2)cc2c1cnn2C(C)C	Active	Active							
Cc1cc(C)c(CNC(=O)c2cc(-c3ccc(CN4CCOCC4)cc3)cc3c2cnn3C2CCCC2)c(=O)[nH]1	Active	Active	Active						
CCCc1cc(C)[nH]c(=O)c1CNC(=O)c1cc(-c2ccnc(N3CCN(C)CC3)c2)cc2c1cnn2C(C)C	Active	Active							
CCN(c1cc(-c2ccc(CN3CCOCC3)cc2)cc(C(=O)NCc2c(C)cc(C)[nH]c2=O)c1C)C1CCOCC1 [TAZEMETOSTAT]				Active	Non-Toxic	Non-Toxic	Active	Active	Active
